Assay outcomes (PubChem BioAssay)
M1 PAM = human M1 muscarinic receptor positive allosteric modulators, primary screen, CHO-K1 cells, Fluo-8 calcium fluorescence, 1536-well. activation, % at 3 µM. actives 0.088% (n = 360,000). Muscarinic acetylcholine receptor M1 (Homo sapiens), P11229. CHO-K1 hM1, ACh EC20; 0% = ACh EC20, 100% = maximal ACh; in the data active means activation above about 19%, passing the limit was not always enough
M1 ag = human M1 muscarinic receptor agonists, primary screen, Fluo-8 calcium fluorescence, CHO-K1 cells, HTS | CHO-K1 hM1, agonist mode; 0% DMSO, 100% acetylcholine EC100 | activation, % at 3 µM | actives 0.33% (n = 360,000) | AID 588814, 2011;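 active means activation above the run's mean compound activation plus 3 SD, cut at about 16% in these data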;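 further: peak over basal fluorescence ratio within a 140 s kinetic read after compound addition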
M1 antag = human M1 muscarinic receptor antagonists, primary screen, CHO-K1 cells, Fluo-8 calcium fluorescence, 1536-well; CHO-K1 hM1, ACh EC80 antagonist; AID 588852, 2011; actives 1.3% (n = 360,000); Muscarinic acetylcholine receptor M1 (Homo sapiens), P11229; inhibition, % at 3 µM;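 active means percent inhibition above its own plate's cutoff, namely the mean of that plate's compound wells plus 3 SD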;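 further: peak over basal fluorescence ratio during 140 s after agonist addition; 0% = ACh EC80 plus DMSO and 100% = DMSO alone without agonist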
TAAR1 agonist = human TAAR1 agonists, primary screen, Fluo-8 calcium fluorescence, CHO RD-HGA16 cells. Trace amine-associated receptor 1 (Homo sapiens), Q96RJ0. vehicle wells 0%, saturating PEA agonist 100%. activation, % at 3 µM. actives 0.99% (n = 360,000). AID 624467, 2012;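 active means activation above the mean activation of all test compounds in the run plus 3 SD, cut at about 38% in these data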
Target sequence (Q96RJ0 whole entry, looked up): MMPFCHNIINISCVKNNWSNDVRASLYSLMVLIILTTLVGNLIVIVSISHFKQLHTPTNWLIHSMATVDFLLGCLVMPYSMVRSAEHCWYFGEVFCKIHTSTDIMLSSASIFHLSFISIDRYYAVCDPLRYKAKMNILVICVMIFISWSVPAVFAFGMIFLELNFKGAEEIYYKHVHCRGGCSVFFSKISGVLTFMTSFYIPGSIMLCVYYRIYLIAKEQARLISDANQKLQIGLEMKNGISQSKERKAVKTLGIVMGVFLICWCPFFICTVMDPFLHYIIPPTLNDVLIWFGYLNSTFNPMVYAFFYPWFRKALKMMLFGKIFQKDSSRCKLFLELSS
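Test system: RD-HGA16 (CHO) cells co-expressing Gα16 and hTAAR1; dosing: one-point dosing at 3 µM (nominal); timing: 17-24 h seeding, 75 min 37 °C dye, 30 min RT; signal: kinetic Fluo-8 calcium fluorescence; read-out basis: % activation relative to PEA EC100 response; controls: DMSO and PEA EC100; replicates: n 1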
TAAR1 antagonist = human TAAR1 antagonists, primary screen, Fluo-8 calcium fluorescence, CHO RD-HGA16 cells. inhibition, % at 3 µM. actives 1.5% (n = 360,000). AID 624466, 2012. Trace amine-associated receptor 1 (Homo sapiens), Q96RJ0. antagonist;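 active means inhibition above a per-plate cutoff, the mean inhibition of test compounds on that plate plus 3 SD, cut at about 49% in these data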;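 further: 0% = DMSO plus EC80 beta-PEA response and 100% = DMSO alone without agonist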
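test system = CHO RD-HGA16 cells bearing hTAAR1 | replication = singlicate | controls = DMSO-only wells and EC80 β-PEA-stimulated wells | reagent = EC80 β-phenethylamine stimulus | read-out basis = percent inhibition of PEA-evoked calcium signal, max/basal emission ratio | schedule = seeding 17-24 h prior, 75-min 37 °C, 30-min RT dye loading | signal = kinetic Fluo-8 calcium fluorescence measurement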
TAAR1 ag confirm = human TAAR1 agonists, retest of hits, confirmation, Fluo-8 calcium fluorescence, CHO RD-HGA16 cells; shares compounds with TAAR1 agonist; scaled: DMSO 0%, maximal phenethylamine 100%; activation, % at 3 µM; actives 82% (n = 2,400); AID 651783, 2012;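 active means activation above a cutoff set at the run's mean compound activation plus 3 SD, cut at about 39% in these data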
Ga16 nonsel ag = nonselective calcium mobilization agonists, CHO-Ga16 cells, counter-screen for hTAAR1 agonist project, cell-based, fluorescence, CHO-Ga16 parental line | shares compounds with TAAR1 agonist | Fluo-8 calcium fluorescence; normalized to maximal ATP response, DMSO zero | activation, % at 3 µM | actives 50% (n = 2,400);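 active means activation above the run cutoff, the mean activation over all tested wells plus 3 SD, cut at about 12% in these data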;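 further: 0% = DMSO wells and 100% = maximal ATP response on the peak over basal ratio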
TAAR1 desensitize = TAAR1 desensitization by agonist hits, confirmation, counter-screen for TAAR1 agonist project, cell-based, fluorescence, tachyphylaxis; shares compounds with TAAR1 agonist; CHO RD-HGA16 hTAAR1, Fluo-8 calcium, beta-PEA response inhibition; inhibition, % at 3 µM; actives 46% (n = 2,400); AID 651951, 2012;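 active means inhibition above the run cutoff, the mean inhibition of all test compounds plus 3 SD, cut at about 49% in these data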;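 further: beta-PEA stimulus applied at its EC80; loss of beta-PEA calcium signal after compound pretreatment read as receptor desensitization; 0% = DMSO with beta-PEA at EC80 and 100% = DMSO alone without agonist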
Ga16 antag count = inhibition of ATP-evoked calcium response in CHO-Ga16 cells, counter-screen for TAAR1 agonist project, cell-based, fluorescence; shares compounds with TAAR1 agonist; CHO-Ga16 ATP-induced calcium, Fluo-8 fluorescence; inhibition, % at 3 µM; actives 39% (n = 2,400); AID 651952, 2012;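 active means inhibition above the plate's mean compound inhibition plus 3 SD, computed per plate, cut at about 22% in these data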;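 further: 0% = EC80 ATP with DMSO and 100% = DMSO wells without ATP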
Numbers without * were called inactive; . = no result given; + = active, no number; ! = not confirmed by another sample. An excerpt weighted towards active compounds, which were near 3.4% of everything screened.

SMILES	M1 PAM	M1 ag	M1 antag	TAAR1 agonist	TAAR1 antagonist	TAAR1 ag confirm	Ga16 nonsel ag	TAAR1 desensitize	Ga16 antag count
O=[N+]([O-])c1ccc(NC(=S)N2CCc3ccccc3C2)cc1	-9.8	-7.8	-0.3	60.5*	30.5	80.8*	10.5	63.3*	21.7*
COc1cccc(C(=O)N[C@H](C(=O)N2CCC[C@H]2C(=O)NCCc2ccccc2Cl)c2ccccc2)c1	.	.	.	56.3*	52.2*	91.3*	2.8	83.9*	17.1
COc1ccc(-c2nc3c4ccccc4ccn3c2Cc2cccc(F)c2)cc1OC	-0.2	-3.4	-24.1	0.7	8.6	.	.	.	.
CC(C)NS(=O)(=O)c1ccc(Oc2ncc(C(F)(F)F)cc2Cl)cc1	2.1	1.5	8.0	28.3	-24.5	.	.	.	.
Cc1ccc(Nc2cc(C)nc(NCc3ccccc3)n2)cc1	0.6	1.0	11.8	56.3*	2.4	87.8*	42.5*	44.9	27.1*
COCCNc1nc(NCc2ccccc2)nc2ccsc12	-32.7	79.1*	99.9*	152.6*	104.2*	122.9*	103.0*	106.5*	102.4*
O=C(NCC(=O)N(CC1CCCO1)C(C(=O)NC1CCCCC1)c1ccccc1)c1cccs1 (stereo unspecified)	6.7	-0.9	-20.4	10.0	-20.6	.	.	.	.
CC(C)CN1CC(C)C(=O)N(c2ccccc2)C1=O (stereo unspecified)	2.7	-1.3	-7.9	62.9*	21.2	2.2	3.0	8.2	5.5
C/C=C/c1ccc(OCC(O)CNCCc2ccc(OC)cc2)c(OC)c1 (stereo unspecified)	7.6	-2.9	1.0	63.5*	11.9	95.8*	28.6*	46.0	11.0
CCN(CC)C1=CC2=CC(=C(C#N)C#N)CCC2CC1 (stereo unspecified)	-31.6	229.7*	63.3*	999.8*	109.2*	+	+	106.4*	103.0*
CC[C@]12c3[nH]c4cc(-c5ccco5)ccc4c3CCN1C(=O)[C@@H](CC(=O)NCCCOC)C[C@@H]2C(=O)N1CCN(C(=O)C2CC2)CC1	5.3	-3.0	-7.7	0.5	12.4	.	.	.	.
CC(C)(C)C1=NN(c2ccc([N+](=O)[O-])cc2)C(c2ccccc2)C1 (stereo unspecified)	-18.5	-7.1	20.5	61.9*	34.5	-0.4	0.4	6.0	9.5
OC[C@H]1O[C@@H](c2nc(-c3ccc4[nH]ccc4c3)no2)[C@H](O)[C@@H](O)[C@H]1O	13.2	-0.6	-22.4	1.6	-11.4	.	.	.	.
OC(c1cccc(Cl)c1)c1nccc2ccccc12 (stereo unspecified)	6.9	-5.1	-5.2	5.2	-9.2	.	.	.	.
CC(C)(C)n1nc(C2CC2)cc1NC(=O)Nc1ccccc1	.	.	.	2.8	1.6	.	.	.	.
Cc1ccc(S(=O)(=O)c2c(N)n(NC(=O)c3ccccc3C)c3nc4ccccc4nc23)cc1	2.9	-4.8	-6.5	9.0	26.8	.	.	.	.
COCCN1C(=O)[C@H]2C[C@@]13O[C@H](C1CCCCC1)N=C3CC1c3ccccc3C[C@@]12C (stereo partly specified)	.	.	.	6.0	-9.1	.	.	.	.
Cc1cccc(CC(C)NC(=O)c2cc(COc3ccc(F)cc3F)on2)n1 (stereo unspecified)	2.7	-4.2	-2.9	88.3*	99.2*	9.1	5.3	14.0	7.3
Cc1ccc(S(=O)(=O)C2(C(=O)NCCc3ccccc3)CC2)cc1	0.2	-6.0	-13.3	50.1*	1.7	82.4*	0.1	34.6	4.9
O=C(NC1CCCCC1)c1[nH]c(C(F)(F)F)nc1-c1ccccc1	-2.0	1.1	-12.2	1.9	-32.1	.	.	.	.
Nc1[nH]c(C(=O)c2ccccc2)c(-c2ccc3ccccc3c2)c1C(=O)NC1CC1	.	.	.	10.7	27.7	.	.	.	.
O=C(NCc1ccccc1Br)c1cccc2c1C(=O)c1ccc(N3CCC(Cc4ccccc4)CC3)cc1S2(=O)=O	12.6	-0.9	-15.7	.	.	.	.	.	.
COc1cccc(N2CCN(C3C4CC5CC(C4)CC3C5)CC2)c1 (stereo unspecified)	-3.3	-6.1	-3.2	41.0*	-21.1	56.4*	19.2*	13.9	4.9
O=C(Nc1nnc(-c2cccs2)o1)c1cccc(C(F)(F)F)c1	-7.7	40.7*	-4.0	90.1*	33.9	44.8*	50.9*	19.2	25.0*
COc1ccccc1C(=O)N1CCN(C(=O)[C@H]2O[C@@H](n3cnc4c(N)ncnc43)[C@H](O)[C@@H]2O)CC1	-0.2	-0.9	-18.2	1.4	-1.6	.	.	.	.
SMILES	M1 PAM	M1 ag	M1 antag	TAAR1 agonist	TAAR1 antagonist	TAAR1 ag confirm	Ga16 nonsel ag	TAAR1 desensitize	Ga16 antag count
COc1ccc(C(=O)c2[nH]c(N)c(C(=O)NCCc3c[nH]c4ccccc34)c2-c2c(F)cccc2Cl)cc1	.	.	.	1.4	6.8	.	.	.	.
CN(C(=O)c1ccc(NC(=O)Cc2ccc(NC(=O)C3CCN(C(=O)C4CCCC4)CC3)cc2)cc1)C1CCCC1	5.5	-4.4	-10.7	2.4	-16.2	.	.	.	.
CCCOc1ccc(-c2c(C(=O)N/N=C/c3ccc(C)cc3)nnn2-c2nonc2N)cc1	8.1	-2.5	-13.6	37.4	-68.2	.	.	.	.
C[C@@H]1ON(C)[C@H]2C[C@H]3c4[nH]c5cccc(Br)c5c4CCN3C(=O)[C@@H]12	.	.	.	11.1	4.8	.	.	.	.
CC(=NCCc1ccccc1)C1=C(O)C(c2ccccc2)OC1=O (stereo unspecified)	6.6	3.2	-3.2	73.0*	14.3	77.0*	1.9	37.4	11.1
Cc1noc(C)c1COC(=O)c1cccc(S(=O)(=O)N2CCOCC2)c1	-1.1	-1.4	-1.2	48.4*	16.2	3.3	1.2	-0.6	7.7
O=c1[nH]c(=O)n(Cc2ccco2)c2c1C(C(F)(F)F)(C(F)(F)F)N=C(CCC1CCCCC1)N2	13.8	5.6	-7.0	58.5*	25.9	37.8*	21.4*	56.4*	34.9*
